Calls of active or inactive are those of the source. The calls are words filed in the database; no cut-off is given here.
Experiments:
[1] = Metabolic stability in rat liver microsomes assessed as half-life preincubated for 10 mins followed by NADPH addition and measured upto 60 mins by LC-MS/MS analysis; assay type: ADME, Microsome; details: time < 70 min
[2] = system: MOLM-13; test: Antiproliferative activity against human MOLM-13 cells assessed as inhibition of cell growth incubated for 72 hrs by CCK-8 assay; assay type: functional
[3] = AUC (0 to last) in Sprague-Dawley rat at 1 mg/kg, iv measured upto 24 hrs by LC-MS/MS analysis; assay type: ADME, organism-based; parameters: dose 1 mg/kg, time < 24 hrs, route iv; details: in vivo
[4] = Oral bioavailability in Sprague-Dawley rat at 5 mg/kg measured upto 24 hrs by LC-MS/MS analysis; assay type: ADME, organism-based; details: in vivo
[5] = system: SW-620; test: Antiproliferative activity against human SW620 cells assessed as inhibition of cell growth incubated for 72 hrs by CCK-8 assay; assay type: functional
[6] = system: PC-3; test: Antiproliferative activity against human PC-3 cells assessed as inhibition of cell growth incubated for 72 hrs by CCK-8 assay; assay type: functional
[7] = system: Raji; test: Antiproliferative activity against human Raji cells assessed as inhibition of cell growth incubated for 72 hrs by CCK-8 assay; assay type: functional
In short: (§1)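 8000 cells/well. Test compound was serially diluted from a 10 uM top concentration and staurosporine from 1 uM. CC50 and maximum % inhibition are reported.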

[8] = system: SNU-5; test: Antiproliferative activity against human SNU-5 cells assessed as inhibition of cell growth incubated for 72 hrs by CCK-8 assay; assay type: functional
In short: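 Plated at 10000 cells/well. Dose series topped at 10 uM for test compound and at 1 uM for the staurosporine reference. Read-outs were CC50 and maximum % inhibition.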

[9] = system: MCF7; test: Antiproliferative activity against human MCF7 cells assessed as inhibition of cell growth incubated for 72 hrs by CCK-8 assay; assay type: functional
[10] = system: CAKI-1; test: Antiproliferative activity against human CAKI-1 cells assessed as inhibition of cell growth incubated for 72 hrs by CCK-8 assay; assay type: functional
[11] = system: HepG2; test: Antiproliferative activity against human HepG2 cells assessed as inhibition of cell growth incubated for 72 hrs by CCK-8 assay; assay type: functional
[12] = system: NCI-H226; test: Antiproliferative activity against human NCI-H226 cells assessed as inhibition of cell growth incubated for 72 hrs by CCK-8 assay; assay type: functional
[13] = system: OVCAR-3; test: Antiproliferative activity against human OVCAR-3 cells assessed as inhibition of cell growth incubated for 72 hrs by CCK-8 assay; assay type: functional
[14] = Intrinsic clearance in rat; assay type: ADME
[15] = system: MSTO-211H; test: Antiproliferative activity against human MSTO-211H cells assessed as inhibition of cell growth incubated for 72 hrs by CCK-8 assay; assay type: functional
[16] = system: HEL 92.1.7; test: Antiproliferative activity against human HEL 92.1.7 cells assessed as inhibition of cell growth incubated for 72 hrs by CCK-8 assay; assay type: functional; in short: as §1
[17] = Intrinsic clearance in human; assay type: ADME
[18] = molecular target: Aurora kinase A (Homo sapiens) (UniProt O14965); test: Inhibition of Aurora A (unknown origin) at 1 uM
Aurora kinase A (Homo sapiens), sequence (O14965 whole entry): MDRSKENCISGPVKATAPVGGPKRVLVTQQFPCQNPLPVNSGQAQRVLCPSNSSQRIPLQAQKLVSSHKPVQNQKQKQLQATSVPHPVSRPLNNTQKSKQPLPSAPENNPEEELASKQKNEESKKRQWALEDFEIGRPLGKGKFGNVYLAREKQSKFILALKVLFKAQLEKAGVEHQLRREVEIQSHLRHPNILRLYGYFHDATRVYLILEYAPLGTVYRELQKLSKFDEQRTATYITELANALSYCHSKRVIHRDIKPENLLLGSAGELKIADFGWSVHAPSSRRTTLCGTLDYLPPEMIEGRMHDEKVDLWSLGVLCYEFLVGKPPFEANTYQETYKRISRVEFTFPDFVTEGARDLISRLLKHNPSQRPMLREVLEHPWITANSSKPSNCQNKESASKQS

[19] = system: NCI-H2052; test: Antiproliferative activity against human NCI-H2052 cells assessed as inhibition of cell growth incubated for 72 hrs by CCK-8 assay; assay type: functional
[20] = system: 143B; test: Antiproliferative activity against human 143B cells assessed as inhibition of cell growth incubated for 72 hrs by CCK-8 assay; assay type: functional
[21] = system: SNU-16; test: Antiproliferative activity against human SNU-16 cells assessed as inhibition of cell growth incubated for 72 hrs by CCK-8 assay; assay type: functional; in short: as §1
[22] = system: ASPC1; test: Antiproliferative activity against human ASPC1 cells assessed as inhibition of cell growth incubated for 72 hrs by CCK-8 assay; assay type: functional
In short: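 5000 cells/well. Test compound was titrated from 10 uM and staurosporine control from 1 uM. Values are CC50 and maximum % inhibition.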

[23] = molecular target: T1, Tyrosine-protein kinase receptor UFO (Homo sapiens, UniProt P30530); test: Inhibition of human Axl using KKSRGDYMTMQIG as substrate incubated for 40 mins in the presence of [gamma33P]ATP by scintillation counting analysis
T1 sequence (P30530 whole entry): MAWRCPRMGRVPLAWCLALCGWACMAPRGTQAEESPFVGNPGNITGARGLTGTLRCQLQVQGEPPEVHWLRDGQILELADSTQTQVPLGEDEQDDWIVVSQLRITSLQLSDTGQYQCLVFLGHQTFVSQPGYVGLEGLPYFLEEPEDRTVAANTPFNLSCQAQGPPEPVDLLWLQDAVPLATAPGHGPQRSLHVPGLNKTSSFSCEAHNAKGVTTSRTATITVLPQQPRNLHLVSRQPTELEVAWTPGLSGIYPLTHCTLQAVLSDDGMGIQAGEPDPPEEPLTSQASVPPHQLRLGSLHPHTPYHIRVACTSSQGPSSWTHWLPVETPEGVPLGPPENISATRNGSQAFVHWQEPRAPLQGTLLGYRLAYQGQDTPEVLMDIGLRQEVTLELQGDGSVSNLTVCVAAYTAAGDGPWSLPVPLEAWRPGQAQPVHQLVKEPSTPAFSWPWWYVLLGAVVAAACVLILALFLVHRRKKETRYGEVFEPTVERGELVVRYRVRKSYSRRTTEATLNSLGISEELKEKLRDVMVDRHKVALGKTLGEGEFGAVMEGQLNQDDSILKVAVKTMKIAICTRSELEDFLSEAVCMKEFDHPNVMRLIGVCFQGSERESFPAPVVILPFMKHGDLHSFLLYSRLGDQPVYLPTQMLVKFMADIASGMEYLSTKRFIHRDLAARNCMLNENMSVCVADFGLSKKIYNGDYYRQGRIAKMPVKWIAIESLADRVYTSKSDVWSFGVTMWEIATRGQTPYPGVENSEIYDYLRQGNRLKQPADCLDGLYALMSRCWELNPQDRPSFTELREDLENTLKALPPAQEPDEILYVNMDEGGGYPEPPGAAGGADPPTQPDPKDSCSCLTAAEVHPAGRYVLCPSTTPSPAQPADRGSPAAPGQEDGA

[24] = molecular target: Tyrosine-protein kinase TXK (Homo sapiens) (UniProt P42681); test: Inhibition of Txk (unknown origin) at 1 uM relative to control
Tyrosine-protein kinase TXK (Homo sapiens), sequence (P42681 whole entry): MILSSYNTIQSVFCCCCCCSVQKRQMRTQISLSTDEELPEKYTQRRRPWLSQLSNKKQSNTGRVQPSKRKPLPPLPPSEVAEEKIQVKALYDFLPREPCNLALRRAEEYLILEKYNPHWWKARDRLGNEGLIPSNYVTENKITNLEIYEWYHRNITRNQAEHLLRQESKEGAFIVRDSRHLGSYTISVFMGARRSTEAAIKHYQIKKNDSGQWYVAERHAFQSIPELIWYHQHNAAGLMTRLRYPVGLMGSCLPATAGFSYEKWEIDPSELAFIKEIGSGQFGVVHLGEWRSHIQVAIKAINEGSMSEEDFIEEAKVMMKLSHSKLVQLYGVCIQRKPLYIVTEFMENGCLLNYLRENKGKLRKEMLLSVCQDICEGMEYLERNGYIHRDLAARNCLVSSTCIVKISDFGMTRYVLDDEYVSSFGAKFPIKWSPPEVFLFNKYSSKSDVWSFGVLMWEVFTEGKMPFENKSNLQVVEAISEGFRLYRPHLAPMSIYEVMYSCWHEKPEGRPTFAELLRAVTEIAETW

[25] = Cmax in Sprague-Dawley rat at 5 mg/kg, po measured upto 24 hrs by LC-MS/MS analysis; assay type: ADME, organism-based; parameters: dose 5 mg/kg, time < 24 hrs, route po; details: in vivo
[26] = system: EVSA-T; test: Antiproliferative activity against human EVSA-T cells assessed as inhibition of cell growth incubated for 72 hrs by CCK-8 assay; assay type: functional
[27] = system: BXPC-3; test: Antiproliferative activity against human BXPC-3 cells assessed as inhibition of cell growth incubated for 72 hrs by CCK-8 assay; assay type: functional
[28] = Antiproliferative activity against human NCI-H1954 cells assessed as inhibition of cell growth incubated for 72 hrs by CCK-8 assay; assay type: functional
[29] = molecular target: Proto-oncogene tyrosine-protein kinase receptor Ret (Homo sapiens) (UniProt P07949); test: Inhibition of Ret (unknown origin) at 1 uM relative to control
Proto-oncogene tyrosine-protein kinase receptor Ret (Homo sapiens), sequence (P07949 whole entry): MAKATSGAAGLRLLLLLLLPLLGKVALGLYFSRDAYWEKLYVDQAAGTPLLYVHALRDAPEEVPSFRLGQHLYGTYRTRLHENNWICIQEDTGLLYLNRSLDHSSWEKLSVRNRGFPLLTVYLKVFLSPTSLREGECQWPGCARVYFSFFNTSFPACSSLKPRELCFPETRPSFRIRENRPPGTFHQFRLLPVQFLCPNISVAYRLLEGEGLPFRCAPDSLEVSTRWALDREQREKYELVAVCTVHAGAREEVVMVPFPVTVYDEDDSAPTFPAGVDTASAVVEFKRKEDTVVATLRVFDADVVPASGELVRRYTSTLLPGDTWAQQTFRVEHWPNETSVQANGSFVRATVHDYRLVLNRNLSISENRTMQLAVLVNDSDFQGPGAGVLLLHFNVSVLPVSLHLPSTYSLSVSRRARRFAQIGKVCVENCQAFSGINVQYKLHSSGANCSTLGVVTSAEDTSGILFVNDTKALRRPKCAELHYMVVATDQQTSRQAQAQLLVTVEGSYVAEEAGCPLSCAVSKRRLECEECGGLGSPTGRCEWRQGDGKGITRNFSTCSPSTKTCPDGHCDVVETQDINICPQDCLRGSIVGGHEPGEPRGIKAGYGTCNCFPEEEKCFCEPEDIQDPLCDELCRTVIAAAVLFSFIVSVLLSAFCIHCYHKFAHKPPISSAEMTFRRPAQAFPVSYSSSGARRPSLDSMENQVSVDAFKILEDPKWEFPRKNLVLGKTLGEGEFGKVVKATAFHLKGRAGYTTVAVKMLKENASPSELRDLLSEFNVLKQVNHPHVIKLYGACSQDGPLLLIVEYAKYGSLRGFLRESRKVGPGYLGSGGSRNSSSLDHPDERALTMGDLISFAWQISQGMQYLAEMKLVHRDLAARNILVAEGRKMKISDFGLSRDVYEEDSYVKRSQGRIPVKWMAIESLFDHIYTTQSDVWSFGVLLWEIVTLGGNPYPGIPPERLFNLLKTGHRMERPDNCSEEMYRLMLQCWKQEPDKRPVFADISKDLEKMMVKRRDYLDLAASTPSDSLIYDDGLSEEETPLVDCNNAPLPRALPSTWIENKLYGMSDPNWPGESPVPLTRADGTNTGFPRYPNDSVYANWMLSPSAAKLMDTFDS

[30] = Antiproliferative activity against human T.Tn cells assessed as inhibition of cell growth incubated for 72 hrs by CCK-8 assay; assay type: functional
[31] = Half-life in Sprague-Dawley rat at 1 mg/kg, iv measured upto 24 hrs by LC-MS/MS analysis; assay type: ADME, organism-based; details: in vivo

**Q.** What does the source list for CC(C)n1cnc(-c2ccccc2Nc2nc(Nc3ccc(N(C)C4CCN(C)CC4)cc3)ncc2Cl)n1?
**A.** half-life [1]: 0.472 h; CC50 [2]: 206 nM; AUClast [3]: 422 ng·h/mL; bioavailability [4]: 56.1%; CC50 [5]: 349 nM; CC50 [6]: 5590 nM; CC50 [7]: 4560 nM; CC50 [8]: 356 nM; CC50 [9]: 5190 nM; CC50 [10]: 493 nM; CC50 [11]: 352 nM; CC50 [12]: 1240 nM; CC50 [13]: 224 nM; CLint scaled [14]: 33.9 mL/min/kg; CC50 [15]: 451 nM; CC50 [16]: 457 nM; CLint scaled [17]: 12 mL/min/kg; inhibition [18]: Active; CC50 [19]: 1180 nM; CC50 [20]: 1340 nM; CC50 [21]: 149 nM; CC50 [22]: 755 nM; IC50 [23]: 5 nM; inhibition [24]: 70%; Cmax [25]: 83.9 ng/mL; CC50 [26]: 1150 nM; CC50 [27]: 382 nM; CC50 [28]: 1210 nM; inhibition [29]: 70%; CC50 [30]: 119 nM; half-life [31]: 6.6 h
